The entries come from a sample that favours hits as a whole.
Yeast lifespan up: extends the lifespan of yeast. S. cerevisiae growth with nicotinamide, OD615; deaD strain in restrictive glucose medium. inhibition of the nicotinamide effect, % at 10 µM. 0.68% of 130,000 active. AID 775;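 active = inhibition above a set limit, placed 3 SD over the median of all compounds, cut at about 26% in these data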
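Measured by: optical density (absorbance) at 615 nm; System: modified budding yeast, DeaD strain; Medium: restrictive CSMM-D dextrose medium; Timing: 4 h preincubation then 48 h treatment at 30 °C.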
PostGolgi yeast: growth inhibition of a yeast mutant, post-Golgi transport screen; inhibition, % at 10 µM; post-Golgi transport phenotypic cell assay; AID 739; 0.9% of 98,000 active;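 note: yeast cells grown in 1536-well plates; yeast grown about 18 h at 30C before absorbance read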
Yeast growth inh: yeast BB579 growth reduction in restrictive medium; AID 804; S. cerevisiae BB579 growth, OD615, 48 h; 0.51% of 140,000 active; inhibition, % at 10 µM;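 active = inhibition above a set limit, 3 SD over the mean compound inhibition, cut at about 44% in these data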
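Assay system – yeast BB579 (DeaD) · Dosing – single compound dose of 10 µM, 0.25% DMSO final · Detection – OD615 turbidity measurement · Buffer or medium – CSMM-D restrictive synthetic medium containing dextrose (glucose) · Benchmarks – positive control amphotericin B 10 µg/mL · Incubation – 48 h exposure, 30 °C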
PostGolgi ctrl: growth of the yeast control strain, post-Golgi counter-screen. AID 738. efflux-deficient yeast background strain, growth absorbance A615, 16 h. 5% of 98,000 active. inhibition, % at 10 µM
Each line names hits and unclear results; the compound was inactive in the other large screens. Cut-off read from the data, not from the text of the source, unless noted: active = inhibition above about 30%; inactive = the rest.

O=C(CSCC(=O)OCn1nnc2ccccc2c1=O)Nc1ccc(Cl)cc1	PostGolgi ctrl 32
CC(C)(C)n1nnnc1C(c1cccnc1)N1CCN(c2ccccc2)CC1 (configuration not stated)	PostGolgi yeast 92.5, PostGolgi ctrl 76.2
CCOc1nc(Nc2ccc(OC)cc2)nc(OCC)n1	none
Cc1onc(-c2ccccc2Cl)c1C(=O)Nc1nnc(-c2ccc(Br)cc2)s1	none
Cc1[nH]c2ccccc2c1CCNC(=O)c1ccc2c(c1[N+](=O)[O-])C(=O)c1ccccc1C2=O	none
CCOC(=O)C1CCN(C(=O)CSc2nnc(-c3ccco3)n2-c2ccccc2)CC1	none
CC(C)CC(=O)Nc1cc(NC(=O)CC(C)C)cc(C(=O)NC(C)(C)C)c1	none
CCCOc1nc2c(c(=O)n(C)c(=O)n2C)n1Cc1cccc2ccccc12	PostGolgi ctrl 37
CC(=O)c1c(C(C)=O)c(C)n(-c2nc(-c3ccc(Br)cc3)c(C)s2)c1C	PostGolgi ctrl 56
c1ccc(Oc2nc(Oc3ccccc3)nc(N3CCOCC3)n2)cc1	PostGolgi ctrl 31.1
CCC(C)N1CC(C(=O)NC2CCCCC2)CC1=O (configuration not stated)	PostGolgi ctrl 33
Cc1ccc(-c2cc(-c3ccccc3Cl)[nH]n2)c(O)c1	Yeast growth inh 92, PostGolgi ctrl 38
CC(C)NC(=O)COC(=O)c1ccc(Cl)c(S(=O)(=O)N2CCCC2)c1	PostGolgi ctrl 32
CCCCOC(=O)CSC1=C(C#N)C(c2ccc3c(c2)OCO3)CC(=O)N1 (configuration not stated)	PostGolgi ctrl 47 (no result: PostGolgi yeast)
Clc1ccc(/C=N/NC(=Nc2ccccc2)c2ccccn2)c(Cl)c1	PostGolgi ctrl 37
O=C(Cc1cccs1)N(Cc1cccs1)C1(C(=O)NC2CCCCC2)CCCCC1	PostGolgi ctrl 31
O=C(c1ccccc1Oc1ccccc1)N1CCN(c2ccccc2F)CC1	PostGolgi ctrl 32.7
O=C(C1CCCO1)N1CCN(C(c2ccccc2)c2ccccc2)CC1 (configuration not stated)	none
CCN(CC)CCCN(Cc1cc2cc3c(cc2[nH]c1=O)OCO3)C(=O)Nc1ccccc1OC	none
Cc1ccc(-c2cc(-c3ccccc3[N+](=O)[O-])[nH]n2)c(O)c1	PostGolgi ctrl 41
Cc1cccc(-n2ncc3c(NCCCN4CCCC4=O)ncnc32)c1	none
C=CCn1c(SCc2c(C)noc2C)nc2sc(C)c(C)c2c1=O	PostGolgi ctrl 35
Cc1cc(C)c(C)c(OCC(=O)N2CCCCCC2)c1	none
Cc1ccc(OS(=O)(=O)c2ccccc2)c(/C=N/N=C2\NC(=O)C(C)S2)c1 (configuration not stated)	PostGolgi ctrl 40.9
COc1ccc(-n2nc([N+](=O)[O-])c(=NCCc3ccc(OC)c(OC)c3)n2O)cc1	none (no result: PostGolgi yeast, PostGolgi ctrl)
Cc1ccc(C)c(N2CCN(C(=O)c3cc4sccc4n3C)CC2)c1	PostGolgi ctrl 35.7
O=[N+]([O-])c1ccc(-c2csc(Nc3ccccc3)[n+]2Cc2ccccc2)cc1	none (no result: PostGolgi yeast, PostGolgi ctrl)
O=C(N/C=N/OCc1ccc(Cl)cc1Cl)NOCc1ncc(C(F)(F)F)cc1Cl	PostGolgi ctrl 33.7
Nc1cccc(-n2nncc2-c2ccccc2)c1	none
Cc1ccc(Nc2nc(CSc3nnnn3C)cs2)cc1	none
Cc1ccc(OCC(=O)N2CCC(N3CCCCCC3)CC2)cc1	PostGolgi ctrl 35
Cc1cccc(C(=O)Nc2ccc(C(=O)/C=C/c3cccnc3)cc2)c1	none (no result: PostGolgi yeast, PostGolgi ctrl)
C=CCOC(=O)C1=C(C)Nc2ncnn2C1c1cccs1 (configuration not stated)	PostGolgi yeast 31
O=[N+]([O-])c1ccc(N/N=C2/CCCCC2c2ccccn2)cc1 (configuration not stated)	Yeast growth inh 98 (no result: PostGolgi yeast, PostGolgi ctrl)
O=C(C1Cc2ccccc2CN1S(=O)(=O)c1cccs1)N1CCCCCC1 (configuration not stated)	none
COc1ccc(N2C(=O)CC2(C#N)c2ccc(OCc3ccccc3)cc2)cc1 (configuration not stated)	none (no result: PostGolgi yeast, PostGolgi ctrl)
Cc1ccc(N(C)C(=O)N2CCN(S(=O)(=O)c3ccc(C)cc3)CC2)cc1	none
O=C(Nc1ccc(C(=O)OC[C@@H]2CCCN3CCCC[C@H]23)cc1)c1cccc(Br)c1	none (no result: PostGolgi yeast, PostGolgi ctrl)
Clc1ccc(OCc2nn3c(C4CCCCC4)nnc3s2)c(Cl)c1	PostGolgi ctrl 38.7
O=C(Nc1nccs1)c1ccc2c(=O)n3c(nc2c1)CCCCC3	Yeast lifespan up 51 (no result: PostGolgi yeast, PostGolgi ctrl)
O=C(C1CCCO1)N1CCN(S(=O)(=O)c2ccccc2)CC1 (configuration not stated)	PostGolgi ctrl 36
COc1cccc(NS(=O)(=O)c2ccc3[nH]cc(C(=O)NCCC(C)C)c(=O)c3c2)c1	PostGolgi ctrl 40.8
Cc1ccc(-c2nc3sc(C(N)=O)c(N)c3c3c2CCCC3)cc1	Yeast growth inh 46 (no result: PostGolgi yeast, PostGolgi ctrl)
Clc1ccc(OCc2nc(-c3ccncc3)no2)c(Cl)c1	PostGolgi yeast 44, PostGolgi ctrl 37
Cc1cc(=O)n2nc(-c3ccc(C(F)(F)F)cc3)sc2n1	none
Cc1ccccc1-n1nnnc1SCC(N)=O	none
Fc1ccc(Oc2nc(-c3ccccc3)nnc2C(F)(F)F)cc1	none
CCCNC(=O)c1ccccc1NC(=O)c1ccc(CSc2ccccc2)cc1	PostGolgi ctrl 80
Cc1occc1C(=O)NNC(=O)Cc1ccccc1	none
